Laboratory results published in ChEMBL document CHEMBL3085685, “In vitro and in vivo antileishmanial and trypanocidal studies of new N-benzene- and N-naphthalenesulfonamide derivatives” (J Med Chem, 2013).
Calls of active or inactive are those of the source. The rule behind the calls is not given here.

What was measured:
Leishmania braziliensis = assay: Leishmanicidal activity against extracellular promastigote stage of Leishmania braziliensis 2903 assessed as reduction of parasite load after 48 hrs by resazurin dye-based fluorometric analysis; type: functional, organism-based
In short: (§1)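 Log-phase promastigotes cultured in Schneider's medium with 20% heat-inactivated FBS at 26 °C, 2.5 × 10^5 per well. DMSO-dissolved compounds added as 2-fold serial dilutions, final DMSO ≤0.2% (v/v), 48 h at 26 °C. Growth read by 2.5 mM resazurin stock, fluorescence 535/590 nm. Triplicate; IC50 by probit analysis.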

[1] = Cytotoxicity against mouse NCTC-929 cells assessed as reduction of cell viability after 24 hrs by resazurin dye-based […]
In short: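 NCTC clone 929 fibroblasts in DMEM with 10% FBS and 2 mM L-glutamine, plated at 3 × 10^4 cells/well and grown overnight at 37 °C, 5% CO2. Compounds in fresh medium for 24 h, then 2 mM resazurin solution added for 3 h. Absorbance read at 570 and 595 nm; CC50 taken as 50% viability loss versus untreated cells, by probit analysis.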

Leishmania amazonensis [2] = assay: Leishmanicidal activity against extracellular promastigote stage of Leishmania amazonensis MHOM/Br/79/Maria assessed as reduction of parasite load after 48 hrs by resazurin dye-based fluorometric analysis; type: functional, organism-based; in short: as §1
[3] = Cytotoxicity against mouse J774 cells assessed as reduction of cell viability after 24 hrs by resazurin dye-based fluorometric analysis
In short: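 J774 macrophages in RPMI 1640 with 10% heat-inactivated FBS, seeded at 5 × 10^4 cells/well and attached 24 h at 37 °C, 5% CO2. Medium swapped for drug dilutions for 24 h. Then 2.5 mM resazurin stock added for 3 h, fluorescence read at 535 nm excitation / 590 nm emission. Triplicate; CC50 from probit analysis.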

Leishmania infantum [4] = assay: Leishmanicidal activity against extracellular promastigote stage of Leishmania infantum MCAN/ES/96/BCN150 assessed as reduction of parasite load after 48 hrs by resazurin dye-based fluorometric analysis; type: functional, organism-based; in short: as §1
Trypanosoma cruzi [5] = assay: Trypanocidal activity against extracellular epimastigote stage of Trypanosoma cruzi CL-B5 assessed as reduction of parasite load after 72 hrs by CPRG-based colorimetric analysis
Leishmania guyanensis = assay: Leishmanicidal activity against extracellular promastigote stage of Leishmania guyanensis 141/93 assessed as reduction of parasite load after 48 hrs by resazurin dye-based fluorometric analysis; type: functional, organism-based; in short: as §1
Leishmania amazonensis [6] = assay: Leishmanicidal activity against intracellular amastigote stage of Leishmania amazonensis MHOM/Br/79/Maria infected in mouse J774 cells assessed as reduction of parasite load after 48 hrs by resazurin dye-based fluorometric analysis; type: functional, organism-based
In short: (§2)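 J774 macrophages (5 × 10^4/well) infected with stationary promastigotes at 1:10, 24 h at 33 °C then 24 h at 37 °C, 5% CO2, and washed free of promastigotes. Then 2-fold serial dilutions in triplicate for 48 h at 37 °C. Cells lysed with RPMI with 0.048% HEPES and 0.006% SDS, transformed in Schneider's 3 days at 26 °C, resazurin 3 h, fluorescence 535/590 nm.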

Leishmania infantum [7] = assay: Leishmanicidal activity against intracellular amastigote stage of Leishmania infantum MCAN/ES/96/BCN150 infected in mouse J774 cells assessed as reduction of parasite load after 48 hrs by resazurin dye-based fluorometric analysis; type: functional, organism-based; in short: as §2
[8] = Selectivity index, ratio of CC50 for mouse NCTC-929 cells to IC50 for extracellular epimastigote stage of Trypanosoma cruzi CL-B5; type: functional
Trypanosoma cruzi [9] = assay: Trypanocidal activity against intracellular amastigote stage of Trypanosoma cruzi CL-B5 infected in mouse NCTC-929 cells assessed as reduction of parasite load after 7 days by CPRG-based colorimetric analysis
Trypanosoma cruzi [10] = assay: Trypanocidal activity against bloodstream trypomastigote stage of Trypanosoma cruzi Y infected in BALB/c mouse assessed as reduction of survival rate at 10 mg/kg/day, ip qd administered for 5 days measured daily until day 30 post-infection; type: functional, organism-based
In short: (§3)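 Female BALB/c mice (20–24 g) infected ip with 10^4 Y-strain bloodstream trypomastigotes; only parasitemic animals used. Compounds dissolved in DMSO, freshly diluted in propylene glycol, given ip at 10 mg/kg/day for 5 days from 5 dpi, with an untreated group. Parasitemia counted by Pizzi–Brener in 5 μL tail blood at 5, 8, 10 dpi; mortality checked daily to 30 dpi.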

Trypanosoma cruzi [11] = assay: Trypanocidal activity against bloodstream trypomastigote stage of Trypanosoma cruzi Y infected in BALB/c mouse assessed as reduction of parasitemia at 10 mg/kg/day, ip qd administered for 3 days measured on day 8 post-infection by microscopic analysis relative to control; type: functional; design: scale not given: the % may be the effect or the level left; conditions: route intraperitoneal; in short: as §3
Trypanosoma cruzi [12] = assay: Trypanocidal activity against bloodstream trypomastigote stage of Trypanosoma cruzi Y infected in BALB/c mouse assessed as reduction of parasitemia at 10 mg/kg/day, ip qd administered for 5 days measured on day 10 post-infection by microscopic analysis relative to control; type: functional; design: scale not given: the % may be the effect or the level left; conditions: route intraperitoneal; in short: as §3
Leishmania infantum [13] = assay: Leishmanicidal activity against promastigote stage of Leishmania infantum MCAN/ES/96/BCN150 infected in BALB/c mouse assessed as reduction of parasite burden in liver at 5 mg/kg, ip qd administered for 5 days measured after 7 days by limiting dilution assay relative to untreated control; type: functional
In short: (§4)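 BALB/c mice infected intracardially under pentobarbital anaesthesia with 10^7 stationary L. infantum BCN150 promastigotes. From day 21 post-infection, dosed ip once daily for 5 days in 0.1 mL propylene glycol, with an untreated control group. Killed 7 days later; spleen and liver burdens by limiting dilution and expressed as % reduction versus controls.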

[14] = Selectivity index, ratio of CC50 for mouse J774 cells to IC50 for extracellular promastigote stage of Leishmania amazonensis MHOM/Br/79/Maria; type: functional
[15] = Selectivity index, ratio of CC50 for mouse J774 cells to IC50 for extracellular promastigote stage of Leishmania infantum MCAN/ES/96/BCN150; type: functional
Leishmania infantum [16] = assay: Leishmanicidal activity against promastigote stage of Leishmania infantum MCAN/ES/96/BCN150 infected in BALB/c mouse assessed as reduction of parasite burden in spleen at 5 mg/kg, ip qd administered for 5 days measured after 7 days by limiting dilution assay relative to untreated control; type: functional; design: scale not given: the % may be the effect or the level left; in short: as §4
Leishmania infantum [17] = assay: Antileishmanial activity against promastigote stage of Leishmania infantum assessed as disappearance of kinetoplast DNA at IC50 after 48 hrs by propidium iodide staining-based confocal laser scanning microscopic analysis; type: functional, organism-based
Leishmania infantum [18] = assay: Binding affinity to beta-tubulin in promastigote stage of Leishmania infantum assessed as structure disorganization at IC50 after 24 to 48 hrs by confocal laser scanning microscopic analysis
Mus musculus = assay: Toxicity in BALB/c mouse infected with promastigote stage of Leishmania infantum MCAN/ES/96/BCN150 assessed as appearance of hyperactivity with local skin irritation at 5 mg/kg, ip qd administered for 5 days; type: organism-based; design: dose 5 mg/kg, route intraperitoneal; conditions: in vivo, 120 h; in short: as §4
Leishmania infantum [19] = assay: Antileishmanial activity against promastigote stage of Leishmania infantum assessed as induction of apoptosis at IC50 after 48 hrs by propidium iodide staining-based confocal laser scanning microscopic analysis; type: functional, organism-based
[20] = Selectivity index, ratio of CC50 for mouse J774 cells to IC50 for extracellular promastigote stage of Leishmania guyanensis 141/93; type: functional
[21] = Trypanosoma cruzi, CL-B5, 72 h, read-out: IC50
[22] = Leishmania braziliensis, 2903, 48 h, read-out: IC50
[23] = Leishmania amazonensis, MHOM/Br/79/Maria, 48 h, read-out: IC50
[24] = Leishmania amazonensis, MHOM/Br/79/Maria, J774, 48 h, read-out: IC50
[25] = Leishmania infantum, MCAN/ES/96/BCN150, J774, 48 h, read-out: IC50
[26] = Leishmania infantum, MCAN/ES/96/BCN150, 48 h, read-out: IC50
[27] = Leishmania guyanensis, 141/93, 48 h, read-out: IC50
[28] = Trypanosoma cruzi, CL-B5, NCTC-929, 168 h, read-out: IC50

Structure (SMILES) | CC50 at 24 h [1] | CC50 at 24 h [3] | IC50 (Trypanosoma cruzi [5]; [21]) | IC50 (Leishmania braziliensis; [22]) | IC50 (Leishmania amazonensis [2]; [23]) | IC50 (Leishmania amazonensis [6]; [24]) | IC50 (Leishmania infantum [7]; [25]) | IC50 (Leishmania infantum [4]; [26]) | IC50 (Leishmania guyanensis; [27]) | IC50 (Leishmania amazonensis [6]; j774) | Ratio CC50/IC50 [8] | IC50 (Trypanosoma cruzi [9]; [28]) | IC50 (Leishmania infantum [7]; j774) | Activity (Trypanosoma cruzi [10]) | Activity (Trypanosoma cruzi [11]) | Activity (Trypanosoma cruzi [12]) | Activity (Leishmania infantum [13]) | Ratio CC50/IC50 [14] | further results
O=S(=O)(c1cccc2ccccc12)N1CCc2ccccc2C1 | > 310 µM | ≥ 300 µM | 114 µM |  |  |  |  |  |  |  |  |  |  |  |  |  |  |  | IC50 (Leishmania braziliensis): Not Active; IC50 (Leishmania amazonensis [2]): Not Active; IC50 (Leishmania infantum [4]): Not Active; IC50 (Leishmania guyanensis): Not Active
CCCCCCCCCCCCCCCCOP(=O)([O-])OCC[N+](C)(C)C [MILTEFOSINE] |  | 136 µM |  | 7.6 µM | 34.1 µM | 20.9 µM | 23.7 µM | 17.6 µM | 44.6 µM |  |  |  |  |  |  |  |  |  | 
O=[N+]([O-])c1ccc(S(=O)(=O)Nc2cnccn2)cc1 | 317 µM | ≥ 300 µM | 76.1 µM | 61.5 µM |  |  |  |  | 84.2 µM | Not Active | >4.7 | 224 µM | Not Active | inactive | 14% | 57% |  |  | IC50 (Leishmania amazonensis [2]): Not Active
O=C(Cn1ccnc1[N+](=O)[O-])NCc1ccccc1 [BENZNIDAZOLE] | > 194 µM | ≥ 300 µM |  |  |  |  |  |  |  |  |  |  |  |  |  |  |  |  | 
O=S(=O)(Nc1ccc2ncsc2c1)c1ccccc1 |  | ≥ 300 µM |  | 30.6 µM | 82.6 µM | 77.5 µM | 39.2 µM | 18.4 µM | 23.7 µM |  |  |  |  |  |  |  | inactive | >3.1 | IC50 (Trypanosoma cruzi [9]; nctc-929): Not Active; IC50 (Trypanosoma cruzi [5]): Not Active; Ratio CC50/IC50 [15]: > 13.9; Activity (Leishmania infantum [16]; route intraperitoneal): 53.51%
O=S(=O)(Nc1ccc2c[nH]nc2c1)c1ccc(Cl)cc1 | 211 µM | ≥ 300 µM | 25.9 µM | 35.6 µM | 59.1 µM |  |  | 43.5 µM | 46.1 µM | Not Active | >9.9 | 12.3 µM | Not Active | inactive | -10% | 14% |  |  | 
CC1CCCN(S(=O)(=O)c2cccc3ccccc23)C1 (stereo not given) |  | ≥ 300 µM |  | 9.9 µM | 24.6 µM | 18 µM | 7.1 µM | 6.7 µM | 7.2 µM |  |  |  |  |  |  |  | inactive | >10.4 | Activity (Leishmania infantum [17]): Active; Activity (Leishmania infantum [18]): Active; Activity (Mus musculus): Toxic; IC50 (Trypanosoma cruzi [9]; nctc-929): Not Active; IC50 (Trypanosoma cruzi [5]): Not Active; Ratio CC50/IC50 [15]: > 38.2; Activity (Leishmania infantum [19]): Active; Activity (Leishmania infantum [16]; route intraperitoneal): 80.17%
O=S(=O)(Nc1cccc2cnccc12)c1cccc2ccccc12 | 187 µM | ≥ 300 µM | 97.6 µM | 23 µM | 24.5 µM | 42.9 µM | 23 µM | 20.3 µM | 15.8 µM |  | >1.9 | 141 µM |  | Active | 72% | 60% | inactive | >10.4 | Ratio CC50/IC50 [20]: > 16.2; Activity (Leishmania infantum [16]): inactive
O=S(=O)(Nc1ccc2cn[nH]c2c1)c1ccc(F)cc1 | 223 µM | ≥ 300 µM | 1.3 µM | 88.8 µM | 108 µM |  |  | 94.8 µM | 96.3 µM | Not Active | >196.9 | 28.5 µM | Not Active | inactive | -50% | 44% |  |  | 
